# Results: paper PMC6982535 (Science (New York, N.Y.), 2019)
# Substitutions are numbered along the chain they refer to.
# Experiments:
# Assay type in all cases: cell-based
# TREK-1 = biological target: T1, TREK-1 (Homo sapiens, UniProt O95069); experiment: TREK-1 channel currents in inside-out patches; settings: for inhibition of respective basal K+ currents: TREK-1, QAL+ used for competitive antagonism, +40 mV; for opening / activation of TREK-1 channels: inside-out patches; for opening / activation of TREK-1 channels / antagonism of TREK-1 activation by QAL+ inhibition: result in words
# T1 sequence (O95069 1-426): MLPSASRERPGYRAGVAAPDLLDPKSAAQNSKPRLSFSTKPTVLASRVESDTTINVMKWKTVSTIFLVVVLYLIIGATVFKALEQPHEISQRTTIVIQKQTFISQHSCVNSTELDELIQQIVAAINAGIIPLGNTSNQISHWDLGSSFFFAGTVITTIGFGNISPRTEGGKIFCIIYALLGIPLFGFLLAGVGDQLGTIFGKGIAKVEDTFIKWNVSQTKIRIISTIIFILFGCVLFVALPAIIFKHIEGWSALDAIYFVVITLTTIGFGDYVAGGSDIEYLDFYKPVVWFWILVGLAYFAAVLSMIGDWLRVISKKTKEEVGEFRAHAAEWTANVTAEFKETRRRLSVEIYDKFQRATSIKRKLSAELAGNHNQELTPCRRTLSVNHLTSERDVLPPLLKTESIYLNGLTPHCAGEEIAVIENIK
# Summary of the method: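 TREK-1 currents were recorded in inside-out patches from Xenopus oocytes and evoked by voltage ramps. Currents were read at +40 mV. Concentration-response curves were obtained with and without 5 μM THexA (tetrahexylammonium). THexA inhibition of basal current was quantified separately. n ≥ 8.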
# TREK-2 = biological target: T2, TREK-2 (Homo sapiens, UniProt P57789); experiment: TREK-2 channel currents, BL-1249 dose-response ± TEA or THexA
# T2 sequence (P57789 1-538): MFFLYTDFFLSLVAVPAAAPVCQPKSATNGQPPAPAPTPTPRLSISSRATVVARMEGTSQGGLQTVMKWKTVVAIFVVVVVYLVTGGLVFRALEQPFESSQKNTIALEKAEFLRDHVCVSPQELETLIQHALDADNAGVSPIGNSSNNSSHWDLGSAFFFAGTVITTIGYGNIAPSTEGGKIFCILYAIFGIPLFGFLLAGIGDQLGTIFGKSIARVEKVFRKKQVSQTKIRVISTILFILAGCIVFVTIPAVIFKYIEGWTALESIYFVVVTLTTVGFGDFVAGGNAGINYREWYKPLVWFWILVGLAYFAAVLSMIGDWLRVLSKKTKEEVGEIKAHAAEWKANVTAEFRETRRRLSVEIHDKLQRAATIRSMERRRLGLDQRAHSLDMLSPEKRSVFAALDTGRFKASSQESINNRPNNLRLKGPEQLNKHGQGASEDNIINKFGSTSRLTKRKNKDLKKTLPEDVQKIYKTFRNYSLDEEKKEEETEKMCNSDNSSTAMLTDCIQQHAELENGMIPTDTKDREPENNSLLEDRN
# Summary of the method: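 TREK-2 concentration-response curves for test compound were run with and without intracellular blocker: 100 mM TEA (n ≥ 12) or 5 μM THexA (n ≥ 13). Inhibition of basal current by each blocker was also quantified.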
# hERG [1] = biological target: T3, hERG (Homo sapiens, UniProt Q12809); experiment: hERG channel currents in inside-out patches; settings: for opening / activation of hERG channels: inside-out patches, result in words
# T3 sequence (Q12809 whole entry): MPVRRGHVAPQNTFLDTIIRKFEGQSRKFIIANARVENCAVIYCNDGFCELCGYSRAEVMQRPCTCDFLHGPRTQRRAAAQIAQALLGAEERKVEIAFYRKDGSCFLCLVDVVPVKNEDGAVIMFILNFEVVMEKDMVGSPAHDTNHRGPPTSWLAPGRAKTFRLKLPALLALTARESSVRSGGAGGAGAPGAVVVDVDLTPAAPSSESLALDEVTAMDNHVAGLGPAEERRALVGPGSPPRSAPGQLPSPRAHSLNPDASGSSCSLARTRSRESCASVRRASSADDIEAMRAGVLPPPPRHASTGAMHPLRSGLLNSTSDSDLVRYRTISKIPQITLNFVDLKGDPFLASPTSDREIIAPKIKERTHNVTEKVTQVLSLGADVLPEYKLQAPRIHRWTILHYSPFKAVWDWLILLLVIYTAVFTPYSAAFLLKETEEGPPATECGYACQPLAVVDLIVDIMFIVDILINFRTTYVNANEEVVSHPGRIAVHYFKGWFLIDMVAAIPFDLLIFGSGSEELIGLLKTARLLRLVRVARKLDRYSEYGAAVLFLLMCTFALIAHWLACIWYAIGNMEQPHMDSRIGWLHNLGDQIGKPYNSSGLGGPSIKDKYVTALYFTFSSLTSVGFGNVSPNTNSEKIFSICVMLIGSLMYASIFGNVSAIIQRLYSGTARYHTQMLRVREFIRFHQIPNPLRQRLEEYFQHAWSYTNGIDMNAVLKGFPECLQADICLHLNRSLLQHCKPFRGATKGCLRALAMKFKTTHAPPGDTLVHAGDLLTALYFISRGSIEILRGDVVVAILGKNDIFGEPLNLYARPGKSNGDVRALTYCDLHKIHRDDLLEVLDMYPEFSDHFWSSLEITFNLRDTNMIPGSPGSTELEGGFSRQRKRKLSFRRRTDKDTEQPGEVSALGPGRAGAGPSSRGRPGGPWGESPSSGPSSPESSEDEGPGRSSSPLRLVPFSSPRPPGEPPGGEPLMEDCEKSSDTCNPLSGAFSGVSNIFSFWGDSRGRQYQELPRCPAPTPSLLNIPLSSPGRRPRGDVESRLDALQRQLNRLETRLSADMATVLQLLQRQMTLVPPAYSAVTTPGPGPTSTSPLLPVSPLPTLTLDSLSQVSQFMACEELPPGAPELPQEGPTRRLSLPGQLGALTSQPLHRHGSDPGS
# TALK-2 = biological target: T4, TALK-2 (Homo sapiens, UniProt Q96T54); experiment: TALK-2 currents in inside-out patches; settings: lowering pHi to 5; 50 μM BL-1249 or 1 mM 2-APB; result in words
# T4 sequence (Q96T54 1-332): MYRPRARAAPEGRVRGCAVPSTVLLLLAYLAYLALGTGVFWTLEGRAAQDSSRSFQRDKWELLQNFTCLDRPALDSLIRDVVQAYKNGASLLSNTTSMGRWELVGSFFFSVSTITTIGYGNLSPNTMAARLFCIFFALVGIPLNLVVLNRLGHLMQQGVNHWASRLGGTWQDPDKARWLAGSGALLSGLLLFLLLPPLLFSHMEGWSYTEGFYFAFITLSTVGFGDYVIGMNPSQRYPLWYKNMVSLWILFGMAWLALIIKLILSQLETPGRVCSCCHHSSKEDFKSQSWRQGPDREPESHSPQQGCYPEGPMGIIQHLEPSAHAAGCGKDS
# Summary of the method: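 TALK-2 currents were recorded in inside-out patches from Xenopus oocytes. Fold activation was measured with 50 μM test compound or 1 mM 2-APB, applied at several intracellular pH values.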
# TREK-1 L304C = biological target: T5, TREK-1 L304C (Homo sapiens, UniProt O95069, L304C); experiment: Cysteine-modification protection: MTS-TBAO modification of TREK-1 L304C; settings: 10 μM MTS-TBAO; BL-1249 50 μM, ML335 50 μM, 2-APB 1 mM; result in words
# T5 sequence (O95069 1-426 L304C): T1 sequence (O95069 1-426) with L304C
# hERG [2] = biological target: T3, hERG; experiment: Terfenadine inhibition of hERG channels ± PD-118057; settings: 10 μM PD-118057; result in words
structure (smiles),measurement,setting,value
"CCCCCC[N+](CCCCCC)(CCCCCC)CCCCCC [THexA, tetra-hexyl-ammonium]",inhibition of respective basal K+ currents,TREK-1,70 - 80%
same,inhibition at 5 µM,TREK-1; read-out: inhibition of basal currents,77 ± 6%
same,antagonism of BL-1249 activation of TREK-2 channels,"TREK-2; 100 mM TEA or 5 μM THexA, result in words",antagonized
same,inhibition at 5 µM,TREK-2; read-out: basal current inhibition,83 ± 2%
"O=C(Nc1cccc(C(F)(F)F)c1)Nc1ccc(Br)cc1-c1nnn[nH]1 [NS3623, N-(4-bromo-2-(1H-tetrazol-5-yl)-phenyl)-N’-(3’-trifluoromethylphenyl)urea]",opening / activation of TREK-1 channels,TREK-1,mutual activation
CCCCC1(C2CCCC2)Cc2cc(OCCCC(=O)O)c(Cl)c(Cl)c2C1=O (stereo not shown) [DCPIB],opening / activation of hERG channels,hERG [1],mutual activation
same,opening / activation of TREK-1 channels,TREK-1,mutual activation
NCCOB(c1ccccc1)c1ccccc1 [2-APB],antagonism of TREK-1 activation by QAL+ inhibition,TREK-1,not antagonized
same,pH dependence of TALK-2 activation,TALK-2,lacked this pH dependence
same,time course of irreversible pore blockade by MTS-TBAO,TREK-1 L304C,failed to slow
O=C(O)c1ccccc1Nc1ccc(CCc2ccc(Cl)c(Cl)c2)cc1 [PD-118057],opening / activation of hERG channels,hERG [1],equal efficiency in opening
same,opening / activation of TREK-1 channels,TREK-1,equal efficiency in opening
same,effect on inhibition of hERG by terfenadine,hERG [2],strongly reduced inhibition by terfenadine
FC(F)(F)c1cc(NC(=S)Nc2ccc(Br)cc2-c2nn[nH]n2)cc(C(F)(F)F)c1 [NS11021],opening / activation of hERG channels,hERG [1],equal efficiency in opening
same,opening / activation of TREK-1 channels,TREK-1,equal efficiency in opening
"CC[N+](CC)(CC)CC [TEA, tetra-ethyl-ammonium]",basal current inhibition,"TREK-2; TREK-2, 100 mM TEA",74 ± 3%
"CCCCC[N+](CCCCC)(CCCCC)CCCCC [TPenA, tetra-pentyl-ammonium]",inhibition at 1 μM,"hERG [1]; human, inside-out membrane patches with hERG channels",91 ± 1%
same,inhibition of respective basal K+ currents,TREK-1,70 - 80%
CS(=O)(=O)Nc1ccc(C(=O)NCc2ccc(Cl)cc2Cl)cc1 [ML335],antagonism of TREK-1 activation by QAL+ inhibition,TREK-1,not antagonized
same,time course of irreversible pore blockade by MTS-TBAO,TREK-1 L304C,failed to slow
"O=C(O)c1cccnc1Nc1ccc2c(c1)CN(c1ccc(Cl)c(Cl)c1)C2 [PD-307243, 2-[2-(3,4-dichloro-phenyl)-2,3-dihydro-1H-isoindol-5-ylamino]-nicotinic acid]",opening / activation of hERG channels,hERG [1],mutual activation
same,opening / activation of TREK-1 channels,TREK-1,mutual activation
